The nature of assay [1]: inhibitors of TNFa-induced NFkB p65 translocation, primary screen, imaging, HUVEC, MLSMR starter and 10KST1 sets (AID 438;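 active means inhibition above 20% together with a positive visual image hit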;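 further: compound added about 3h40 before a 20 min TNFalpha stimulation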;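 on inhibition: signal is the nuclear over cytoplasmic p65 intensity ratio per well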). The settings on record: HUVEC TNFa-induced p65 nuclear translocation; cell count: measured here: nuclei count (cytotoxicity indicator), at 2.08 µM; inhibition: at 2 µM, stronger effect = higher value, 0% TNFa-plus-vehicle, 100% no-TNFa wells.
Assay [2] in a line: inhibitors of E-selectin induction by TNFa, primary screen, imaging, HUVEC, immunofluorescence, MLSMR starter and 10KST1 sets (AID 487;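 active means visually confirmed hit in the image check and inhibition above 20%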;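 on inhibition: signal is fraction of cell area covered by stained E-selectin grains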;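 on nuclei count: 100% = median nuclei count of all wells on the same plate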). The settings on record: HUVEC TNFalpha-induced E-selectin immunofluorescence imaging, at 2 µM; inhibition: stronger effect = higher value; nuclei count: measured here: cell number, toxicity.
Assay [3] can be described thus: DUSP6 inhibitors restoring Erk phosphorylation by chemical complementation, primary imaging in DUSP6-transfected HeLa (AID 609;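 active means compounds giving at least 50% inhibition in the cell-based MKP-3 phosphatase rescue imaging test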;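 on inhibition: phospho-Erk level distribution per well compared with pooled transfected vehicle control wells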). The note with it: HeLa MKP-3 transfected, phospho-Erk imaging KS statistic, at 10 µM, cells stimulated with TPA for 15 min.
Assay [4] concerns the target Dual specificity protein phosphatase 6 (Homo sapiens) (UniProt Q16828). Described as above. The note with it: HeLa MKP-3 transfected, phospho-Erk imaging KS statistic; at 10 µM; stronger effect = higher value; cells stimulated with TPA for 15 min.
The target of assay [5] is Voltage-gated potassium channel subunit beta-2 (Rattus norvegicus) (UniProt P62483). In words: KvBeta enzyme negative modulators, primary screen, biochemical, NADPH fluorescence (AID 622;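 active means fluorescence slope higher than the sample average by over 3 SD, cut at about -0.22 in these data, passing the limit was not always enough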;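 further: slope of raw intensity against log time taken from 70 to 1610 s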). The settings on record: recombinant KvBeta, 4-cyanobenzaldehyde reduction, at 10 µM, stronger effect = higher value.
Chain of Voltage-gated potassium channel subunit beta-2 (Rattus norvegicus) (P62483 whole entry, looked up): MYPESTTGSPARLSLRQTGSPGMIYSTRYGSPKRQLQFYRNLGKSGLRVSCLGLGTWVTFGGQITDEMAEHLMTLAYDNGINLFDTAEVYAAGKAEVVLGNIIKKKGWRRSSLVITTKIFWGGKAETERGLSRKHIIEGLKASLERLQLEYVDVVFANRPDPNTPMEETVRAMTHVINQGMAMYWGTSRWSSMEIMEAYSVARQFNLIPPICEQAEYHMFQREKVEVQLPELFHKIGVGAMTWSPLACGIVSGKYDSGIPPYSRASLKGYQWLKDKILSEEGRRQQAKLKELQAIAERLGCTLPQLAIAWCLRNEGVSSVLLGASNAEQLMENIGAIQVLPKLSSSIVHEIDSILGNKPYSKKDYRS
The target is the same in assay [6]. In words: KvBeta positive modulators, primary screen, biochemical, NADPH fluorescence (AID 623).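 Further: fluorescence intensity change per second fitted from 20 to 320 s.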 The note with it: Recombinant KvBeta, NADPH fluorescence decrease slope, 10 min; at 10 µM; stronger effect = lower value.
Assay [7] has as its target Muscarinic acetylcholine receptor M4 (Homo sapiens) (UniProt P08173). The assay can be described thus: compounds altering M4/GIRK thallium flux, either direction, primary screen, M4 allosteric agonist project, cell-based, HEK293 M4/GIRK, BTC-AM (AID 625;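 active means fluorescence slope after compound addition differing from the mean of all tested samples at 99.7% confidence, mostly higher but some lower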;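 further: thallium influx through GIRK channels coupled to M4 in HEK293 cells with BTC-AM dye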). The note with it: at 10 µM, actives lie on both sides. The method, boiled down: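 Assay system: HEK293 cells with M4 receptor and GIRK channels / Controls: carbachol and DMSO controls / Schedule: 1 h dye loading, 2 min kinetic read / Technique: kinetic fluorescence with BTC-AM dye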

Assay [8] in a line: inhibitors of larval lipid processing in zebrafish, primary screen, whole organism, PED6 fluorescence, gall bladder and intestine (AID 686;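 active means a full or partial loss of lipid-probe fluorescence in the fish gall bladder, intestine or both, judged by eye; inactive means no fluorescence loss, or compound toxic to the fish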;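 further: signal comes from phospholipase A2 cleavage of quenched PED6 carried via bile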). The settings on record: Zebrafish larvae PED6 lipid processing, fluorescence scoring; screened at 20 µM (by protocol). An outline of the steps: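 Doses: 20 µM single dose. Test system: live zebrafish larvae aged 5-7 days, whole organism. Quantity: five larvae per well. Measured by: By-eye fluorescence microscopy. Reagent: ingested quenched lipid PED6 at 100 nM. Read-out: visual per-well fluorescence inhibition score. Times: overnight exposure of larvae to compound plus PED6.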

A short description of assay [9]: inhibitors of Chlamydomonas gravitaxis, primary screen, whole organism, Chlamydomonas reinhardtii, WT vs cilia-less mutant, absorbance, 96-well (AID 463189;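 active means inhibition at or above 50% relative to wild type and mutant plate controls; inactive means inhibition below 50%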;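 further: 0% = wild type cc124 cells in DMSO and 100% = ciliumless bld1 mutant cells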). The settings on record: OD600 absorbance, 2 days, at 10 µM, stronger effect = higher value.
The mark [10] stands for this setting: measured here: cell density z-score.
Setting [11] is: measured here: nuclear c-Myc green intensity z-score.
Setting [12] is: measured here: nuclear pErk red intensity z-score, stronger effect = higher value.

Data on seven molecules can be found in PubChem BioAssay.

Calls of active or inactive are those of the source.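 How the source made its calls, unless noted: active means NADPH fluorescence slope more negative than the mean of all samples by about 3 SD, 99.7% confidence; inactive means the rest.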

Chain of Dual specificity protein phosphatase 6 (Homo sapiens) (Q16828 whole entry, looked up): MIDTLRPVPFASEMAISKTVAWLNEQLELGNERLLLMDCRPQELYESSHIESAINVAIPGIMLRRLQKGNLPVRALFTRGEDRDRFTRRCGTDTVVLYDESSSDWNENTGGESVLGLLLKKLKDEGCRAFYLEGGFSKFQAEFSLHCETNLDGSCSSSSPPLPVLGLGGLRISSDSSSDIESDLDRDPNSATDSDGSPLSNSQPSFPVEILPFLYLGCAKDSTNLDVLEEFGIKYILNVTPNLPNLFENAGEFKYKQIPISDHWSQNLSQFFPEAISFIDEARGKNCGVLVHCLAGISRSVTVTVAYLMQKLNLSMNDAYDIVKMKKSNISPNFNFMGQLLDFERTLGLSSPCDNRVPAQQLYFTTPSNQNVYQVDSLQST
Chain of Muscarinic acetylcholine receptor M4 (Homo sapiens) (P08173 whole entry, looked up): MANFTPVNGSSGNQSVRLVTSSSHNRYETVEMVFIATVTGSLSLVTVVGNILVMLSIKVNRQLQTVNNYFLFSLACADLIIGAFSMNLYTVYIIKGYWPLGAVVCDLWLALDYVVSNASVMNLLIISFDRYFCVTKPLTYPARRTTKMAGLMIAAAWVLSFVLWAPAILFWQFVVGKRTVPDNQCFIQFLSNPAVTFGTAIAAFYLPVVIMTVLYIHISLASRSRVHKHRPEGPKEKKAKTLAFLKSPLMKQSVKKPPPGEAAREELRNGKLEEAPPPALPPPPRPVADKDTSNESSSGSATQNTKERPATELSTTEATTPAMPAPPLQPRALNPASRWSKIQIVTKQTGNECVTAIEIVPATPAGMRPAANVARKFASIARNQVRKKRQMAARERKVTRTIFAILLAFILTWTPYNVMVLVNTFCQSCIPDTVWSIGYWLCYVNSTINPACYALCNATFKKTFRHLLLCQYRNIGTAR

Take `O=c1[nH]c(CN(CCO)CCO)nc2c1C1(CCCCC1)Cc1ccccc1-2`: the cell count in assay [1] turned out to be 692. Further, the inhibition (in general, the change of the read-out against control, counted positive when it falls) is -15.1% (inactive) in [1], -131% (inactive) in assay [2], 9.91% (inactive) in [4] and 1.18% (inactive) in [9]. Also, the nuclei count in [2] turned out to be 181%. Besides, the z-score amounted to 0.688 in assay [3] (setting [10]), 0.303 in [3] (setting [11]) and 0.475 in assay [3] (setting [12]). For the same molecule, the fluorescence slope is -0.47 (inactive) in assay [5] and 0.00503 (inactive) in [7]. In addition, the NADPH fluorescence slope in [6] is -5.1e-05 (inactive). For the same molecule, the call in assay [8] was inactive.

As to `CC1(C)Cc2c(c(N3CCOCC3)nc3sc4c(NCc5ccco5)nnnc4c23)CS1`, the cell count in assay [1] turned out to be 504. The inhibition in assay [1] was -8.4% (inactive); in assay [2], -6.5% (inactive); in assay [4] it was 19.8% (inactive); in assay [9], 15.9% (inactive). Besides, the nuclei count in [2] turned out to be 116%. Further, the z-score in assay [3] (setting [10]) is 1.05; in [3] (setting [11]), -0.977; in assay [3] (setting [12]), 0.343. Also, the fluorescence slope in assay [5] was -0.419 (inactive); in assay [7], 0.00933 (inactive). Also, in assay [6], the NADPH fluorescence slope is -5e-06 (inactive). Further, the outcome in assay [8] was inactive.

With `C/C(=N\O)C(=O)NCCCn1ccnc1`, in assay [1], the cell count is 636. The inhibition in assay [1] is -10.8% (inactive); in [2], 26.6% (inactive); in [4] it was -0.233% (inactive); in [9], -9.7% (inactive). This molecule displayed a nuclei count in [2] of 94.5%. Moreover, the z-score in [3] (setting [10]) was -0.252; in assay [3] (setting [11]), 0.0271; in [3] (setting [12]) it was 0.47. Moreover, the fluorescence slope is -0.478 (inactive) in assay [5] and 0.00635 (inactive) in assay [7]. Moreover, the NADPH fluorescence slope in assay [6] is -0.000143 (inactive). Moreover, the outcome in assay [8] was inactive.

On to `N#C/C(C(=O)N1CCCCC1)=C1\Nc2ccccc2S1`, for which, in [1], the cell count worked out at 649. Also, the inhibition was 6.4% (inactive) in assay [1], -0.9% (inactive) in [2], 1.63% (inactive) in assay [4] and 15.7% (inactive) in [9]. Moreover, the nuclei count in assay [2] is 117%. The values for the z-score in assay [3] (setting [10]), in [3] (setting [11]) and in assay [3] (setting [12]) were -0.0253, -0.323 and -0.359, respectively. Also, the values for the fluorescence slope in assay [5] and in assay [7] were -0.457 (inactive) and 0.00412 (inactive), respectively. Moreover, the NADPH fluorescence slope in [6] is -6.2e-05 (inactive). Further, in [8], the result was inactive.

For the molecule `Cc1cc(Nc2ccc3ccccc3c2)n2ncnc2n1`, the cell count in assay [1] came to 503. The inhibition is -0.6% (inactive) in assay [1], 56.4% (inactive) in [2], 3.97% (inactive) in assay [4] and -3.1% (inactive) in assay [9]. This molecule also gave a nuclei count in [2] of 146%. The z-score in assay [3] (setting [10]) is -0.633; in assay [3] (setting [11]) it was 0.516; in assay [3] (setting [12]) it was -1.5. The fluorescence slope in assay [5] is -0.414 (inactive); in assay [7] it was 0.00533 (inactive). Moreover, the NADPH fluorescence slope in assay [6] is -4.4e-05 (inactive). Moreover, the call in assay [8] was inactive.

In the case of `Clc1ccc(-n2ncc3c(NCc4cccs4)ncnc32)cc1`, the cell count in assay [1] came out at 615. The inhibition was -9.4% (inactive) in [1], -52.5% (inactive) in assay [2], 11.4% (inactive) in assay [4] and 42.7% (inactive) in [9]. In assay [2], this molecule had a nuclei count of 125%. The results for the z-score in assay [3] (setting [10]), in assay [3] (setting [11]) and in [3] (setting [12]) were 0.539, 0.108 and 0.0803, respectively. Besides, the fluorescence slope in assay [5] was -0.385 (inactive); in [7] it was 0.00704 (inactive). The NADPH fluorescence slope in assay [6] is -2.1e-05 (inactive). The molecule was classed as inactive in assay [8].

Consider `NC(=O)C(c1ccccc1)C1CCCC1` (stereo unspecified), for which the cell count in assay [1] was 603. Besides, the inhibition in [1] was -8.2% (inactive); in [2], -33.8% (inactive); in assay [4], -3.95% (inactive); in [9] it was -3.81% (inactive). This molecule registered a nuclei count in assay [2] of 113%. In addition, the z-score is 1.58 in assay [3] (setting [10]), -0.32 in [3] (setting [11]) and -0.629 in assay [3] (setting [12]). Further, the fluorescence slope in assay [5] was -0.409 (inactive); in [7], 0.00443 (inactive). Moreover, in [6], the NADPH fluorescence slope is -4.8e-05 (inactive). The molecule was classed as inactive in [8].
